Assay results reported in ChEMBL document CHEMBL4689842, “EUbOPEN Chemogenomics Library wave 1” (2021).
Where “and” joins values, the source holds several entries; their conditions need not be identical. Equal values may be shown once.

System: Fibroblast
Assay: Multiplex assay against human fibroblast
Format: toxicity, cell-based
Outline: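 Phenotypes for tubulin, mitochondrial mass and membrane permeability are expressed as per cents of healthy-nucleus cells. Cells were stained live at seeding with Hoechst33342, BioTracker Green Microtubule Cytoskeleton Dye, MitoTracker Red and Annexin V Alexa Fluor 680, then imaged after compound addition on a CQ1 microscope at 37°C and 5% CO2. Machine-learning gating in CellPathfinder separated Hoechst high-intensity objects from normal cells, divided normal cells by nuclear state (healthy, pyknosed, fragmented) and divided pyknosed cells into mitotic or apoptotic.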

[1] = 12 h, 1 µM, compound concentration 1 uM, replicate 1
[2] = 12 h, 1 µM, compound concentration 1 uM, replicate 2
[3] = 24 h, 1 µM, compound concentration 1 uM, replicate 1
[4] = 24 h, 1 µM, compound concentration 1 uM, replicate 2
[5] = 12 h, 10 µM, compound concentration 10 uM, replicate 1
[6] = 12 h, 10 µM, compound concentration 10 uM, replicate 2
[7] = 24 h, 10 µM, compound concentration 10 uM, replicate 1
[8] = 24 h, 10 µM, compound concentration 10 uM, replicate 2
[9] = 48 h, 1 µM, compound concentration 1 uM, replicate 1
[10] = 48 h, 1 µM, compound concentration 1 uM, replicate 2
[11] = 48 h, 10 µM, compound concentration 10 uM, replicate 1
[12] = 48 h, 10 µM, compound concentration 10 uM, replicate 2

C[C@H]1Oc2cc(cnc2N)-c2c(nn(C)c2C#N)CN(C)C(=O)c2ccc(F)cc21 [LORLATINIB]
Population Apoptotic (%) [1]: 60% and 68% | Population Fragmented Nuclei (%) [1]: 26% and 17% | Population Healthy Nuclei (%) [1]: 55% and 68% | Population Hoechst High Intensity Objects (%) [1]: 19% and 8% | Population Membrane Permeable-Phenotype (%) [1]: 20% and 11% | Population Mitochondria Different-Phenotype (%) [1]: 7% and 4% | Population Mitotic Cells (%) [1]: 40% and 31% | Population Normal (%) [1]: 80% and 91% | Population Pyknosed Nuclei (%) [1]: 17% and 14% | Total Cell Count [1]: 210 and 172 | Population Apoptotic (%) [2]: 42% and 64% | Population Fragmented Nuclei (%) [2]: 63% and 54% | Population Healthy Nuclei (%) [2]: 25% and 15% | Population Hoechst High Intensity Objects (%) [2]: 34% and 31% | Population Membrane Permeable-Phenotype (%) [2]: 33% and 28% | Population Mitotic Cells (%) [2]: 57% and 35% | Population Normal (%) [2]: 65% and 68% | Population Pyknosed Nuclei (%) [2]: 11% and 30% | Population Tubulin-Different-Phenotype (%) [2]: 40% and 57% | Total Cell Count [2]: 91 and 67 | Population Apoptotic (%) [3]: 55% and 64% | Population Fragmented Nuclei (%) [3]: 22% and 24% | Population Healthy Nuclei (%) [3]: 56% and 66% | Population Hoechst High Intensity Objects (%) [3]: 14% and 12% | Population Membrane Permeable-Phenotype (%) [3]: 15% and 6% | Population Mitotic Cells (%) [3]: 44% and 35% | Population Normal (%) [3]: 85% and 87% | Population Pyknosed Nuclei (%) [3]: 21% | Total Cell Count [3]: 201 and 190 | Population Apoptotic (%) [4]: 57% and 40% | Population Fragmented Nuclei (%) [4]: 55% and 65% | Population Hoechst High Intensity Objects (%) [4]: 36% and 33% | Population Membrane Permeable-Phenotype (%) [4]: 33% and 20% | Population Mitochondria Different-Phenotype (%) [4]: 0% and 13% | Population Mitotic Cells (%) [4]: 42% and 60% | Population Normal (%) [4]: 63% and 66% | Population Tubulin-Different-Phenotype (%) [4]: 33% and 26% | Total Cell Count [4]: 60 and 87

O=C1NC(=O)C(c2cnc3ccccn23)=C1c1cn2c3c(cc(F)cc13)CN(C(=O)N1CCCCC1)CC2 [LY-2090314]
Population Apoptotic (%) [1]: 60% | Population Fragmented Nuclei (%) [1]: 16% | Population Healthy Nuclei (%) [1]: 32% | Population Hoechst High Intensity Objects (%) [1]: 11% | Population Membrane Permeable-Phenotype (%) [1]: 29% | Population Mitochondria Different-Phenotype (%) [1]: 22% | Population Mitotic Cells (%) [1]: 40% | Population Normal (%) [1]: 88% | Population Pyknosed Nuclei (%) [1]: 51% | Population Tubulin-Different-Phenotype (%) [1]: 89% | Total Cell Count [1]: 166 | Population Apoptotic (%) [2]: 80% | Population Fragmented Nuclei (%) [2]: 3% | Population Healthy Nuclei (%) [2]: 87% | Population Hoechst High Intensity Objects (%) [2]: 12% | Population Membrane Permeable-Phenotype (%) [2]: 6% | Population Mitochondria Different-Phenotype (%) [2]: 16% | Population Mitotic Cells (%) [2]: 20% | Population Normal (%) [2]: 87% | Population Pyknosed Nuclei (%) [2]: 9% | Population Tubulin-Different-Phenotype (%) [2]: 22% | Total Cell Count [2]: 85 | Population Apoptotic (%) [5]: 61% | Population Fragmented Nuclei (%) [5]: 23% | Population Healthy Nuclei (%) [5]: 31% | Population Hoechst High Intensity Objects (%) [5]: 6% | Population Membrane Permeable-Phenotype (%) [5]: 50% | Population Mitochondria Different-Phenotype (%) [5]: 26% | Population Mitotic Cells (%) [5]: 38% | Population Normal (%) [5]: 93% | Population Pyknosed Nuclei (%) [5]: 44% | Population Tubulin-Different-Phenotype (%) [5]: 86% | Total Cell Count [5]: 101 | Population Apoptotic (%) [6]: 100% | Population Fragmented Nuclei (%) [6]: 9% | Population Healthy Nuclei (%) [6]: 74% | Population Hoechst High Intensity Objects (%) [6]: 10% | Population Membrane Permeable-Phenotype (%) [6]: 40% | Population Mitochondria Different-Phenotype (%) [6]: 96% | Population Mitotic Cells (%) [6]: 0% | Population Normal (%) [6]: 89% | Population Pyknosed Nuclei (%) [6]: 16% | Population Tubulin-Different-Phenotype (%) [6]: 96% | Total Cell Count [6]: 63 | Population Apoptotic (%) [3]: 64% | Population Fragmented Nuclei (%) [3]: 25% | Population Healthy Nuclei (%) [3]: 36% | Population Hoechst High Intensity Objects (%) [3]: 7% | Population Membrane Permeable-Phenotype (%) [3]: 26% | Population Mitochondria Different-Phenotype (%) [3]: 17% | Population Mitotic Cells (%) [3]: 35% | Population Normal (%) [3]: 92% | Population Pyknosed Nuclei (%) [3]: 38% | Population Tubulin-Different-Phenotype (%) [3]: 86% | Total Cell Count [3]: 156 | Population Apoptotic (%) [4]: 80% | Population Fragmented Nuclei (%) [4]: 4% | Population Healthy Nuclei (%) [4]: 87% | Population Hoechst High Intensity Objects (%) [4]: 13% | Population Membrane Permeable-Phenotype (%) [4]: 7% | Population Mitochondria Different-Phenotype (%) [4]: 22% | Population Mitotic Cells (%) [4]: 20% | Population Normal (%) [4]: 86% | Population Pyknosed Nuclei (%) [4]: 8% | Population Tubulin-Different-Phenotype (%) [4]: 18% | Total Cell Count [4]: 82 | Population Apoptotic (%) [7]: 70% | Population Fragmented Nuclei (%) [7]: 24% | Population Healthy Nuclei (%) [7]: 34% | Population Hoechst High Intensity Objects (%) [7]: 11% | Population Membrane Permeable-Phenotype (%) [7]: 41% | Population Mitochondria Different-Phenotype (%) [7]: 58% | Population Mitotic Cells (%) [7]: 29% | Population Normal (%) [7]: 88% | Population Pyknosed Nuclei (%) [7]: 41% | Population Tubulin-Different-Phenotype (%) [7]: 87% | Total Cell Count [7]: 102 | Population Apoptotic (%) [8]: 81% | Population Fragmented Nuclei (%) [8]: 11% | Population Healthy Nuclei (%) [8]: 64% | Population Hoechst High Intensity Objects (%) [8]: 4% | Population Membrane Permeable-Phenotype (%) [8]: 37% | Population Mitochondria Different-Phenotype (%) [8]: 96% | Population Mitotic Cells (%) [8]: 18% | Population Normal (%) [8]: 95% | Population Pyknosed Nuclei (%) [8]: 24% | Population Tubulin-Different-Phenotype (%) [8]: 96% | Total Cell Count [8]: 72 | Population Apoptotic (%) [9]: 79% | Population Fragmented Nuclei (%) [9]: 36% | Population Healthy Nuclei (%) [9]: 22% | Population Hoechst High Intensity Objects (%) [9]: 6% | Population Membrane Permeable-Phenotype (%) [9]: 14% | Population Mitochondria Different-Phenotype (%) [9]: 25% | Population Mitotic Cells (%) [9]: 20% | Population Normal (%) [9]: 93% | Population Pyknosed Nuclei (%) [9]: 41% | Population Tubulin-Different-Phenotype (%) [9]: 85% | Total Cell Count [9]: 127 | Population Apoptotic (%) [10]: 75% | Population Fragmented Nuclei (%) [10]: 55% | Population Healthy Nuclei (%) [10]: 29% | Population Hoechst High Intensity Objects (%) [10]: 8% | Population Membrane Permeable-Phenotype (%) [10]: 26% | Population Mitochondria Different-Phenotype (%) [10]: 26% | Population Mitotic Cells (%) [10]: 25% | Population Normal (%) [10]: 91% | Population Pyknosed Nuclei (%) [10]: 15% | Population Tubulin-Different-Phenotype (%) [10]: 69% | Total Cell Count [10]: 86 | Population Apoptotic (%) [11]: 73% | Population Fragmented Nuclei (%) [11]: 28% | Population Healthy Nuclei (%) [11]: 25% | Population Hoechst High Intensity Objects (%) [11]: 15% | Population Membrane Permeable-Phenotype (%) [11]: 28% | Population Mitochondria Different-Phenotype (%) [11]: 57% | Population Mitotic Cells (%) [11]: 26% | Population Normal (%) [11]: 84% | Population Pyknosed Nuclei (%) [11]: 46% | Population Tubulin-Different-Phenotype (%) [11]: 71% | Total Cell Count [11]: 97 | Population Apoptotic (%) [12]: 93% | Population Fragmented Nuclei (%) [12]: 10% | Population Healthy Nuclei (%) [12]: 61% | Population Hoechst High Intensity Objects (%) [12]: 16% | Population Membrane Permeable-Phenotype (%) [12]: 5% | Population Mitochondria Different-Phenotype (%) [12]: 85% | Population Mitotic Cells (%) [12]: 6% | Population Normal (%) [12]: 83% | Population Pyknosed Nuclei (%) [12]: 27% | Population Tubulin-Different-Phenotype (%) [12]: 85% | Total Cell Count [12]: 66
